{
  "source": "ChEMBL document CHEMBL4513216",
  "about": "“Probing the Open Global Health Chemical Diversity Library for Multistage-Active Starting Points for Next-Generation Antimalarials” (ACS Infect Dis, 2020)",
  "experiment": "Toxicity liver stage against HepG2, at 10uM",
  "assay_type": "cell-based",
  "parameters": "test concentration 10 uM, cell line HepG2-A16-CD81EGFP",
  "settings": "human, HepG2-A16-CD81EGFP cells; read-out: INHIBITION",
  "method_in_brief": "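Uninfected HepG2-A16-CD81EGFP cells, 3 × 10^3 per well, 1536-well, plated on prespotted compound at 10 μM final, parasite-free screening media added to match infected plates; puromycin 10 μM positive, DMSO 0.5% negative; run in parallel with 48 h PbLuc assay at 37 °C, 5% CO2; viability by CellTiter-Glo luminescence, normalized to controls.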",
  "data": [
    {"smiles": "CC(C)c1nccc(C2(c3ccccc3Cl)CCNCC2)n1", "values": [
      {"measurement": "cytotoxicity at 10 µM", "result": 1.93, "unit": "%"}
    ]},
    {"smiles": "Cc1cnn(CC2CCCCN2C(=O)c2ccc(C#N)c(C)n2)c1", "note": "(centres undefined)", "values": [
      {"measurement": "cytotoxicity at 10 µM", "result": -1.18, "unit": "%"}
    ]},
    {"smiles": "COC(=O)N1CCc2ccccc2C1C(=O)NCc1cccs1", "note": "(centres undefined)", "values": [
      {"measurement": "cytotoxicity at 10 µM", "result": -0.634, "unit": "%"}
    ]},
    {"smiles": "CNc1cncc(C2CCCN2C(=O)Cn2c(=O)oc3ccccc32)n1", "note": "(centres undefined)", "values": [
      {"measurement": "cytotoxicity at 10 µM", "result": -6.14, "unit": "%"}
    ]},
    {"smiles": "OC1CCN(c2ccc(CNc3nc4ccccc4o3)cc2F)CC1", "values": [
      {"measurement": "cytotoxicity at 10 µM", "result": 0.833, "unit": "%"}
    ]},
    {"smiles": "CC(C)(O)CN1CCN(C(=O)c2cccc3[nH]ncc23)CC1", "values": [
      {"measurement": "cytotoxicity at 10 µM", "result": 3.28, "unit": "%"}
    ]},
    {"smiles": "c1cc(CN2CC[C@@H]3CN(c4cncnc4)C[C@@H]3C2)ccn1", "values": [
      {"measurement": "cytotoxicity at 10 µM", "result": -116, "unit": "%"}
    ]},
    {"smiles": "NC(=O)NC(=O)Cn1ccc2sccc2c1=O", "values": [
      {"measurement": "cytotoxicity at 10 µM", "result": 0.354, "unit": "%"}
    ]},
    {"smiles": "CS(=O)(=O)NC1(CCc2ccc(NC(=O)C3CC3)nc2)CCCCC1", "values": [
      {"measurement": "cytotoxicity at 10 µM", "result": 6.56, "unit": "%"}
    ]},
    {"smiles": "Cc1nc(C)n(C2CCCN(C(=O)CCOc3cccc(F)c3)C2)n1", "note": "(centres undefined)", "values": [
      {"measurement": "cytotoxicity at 10 µM", "result": -1.79, "unit": "%"}
    ]},
    {"smiles": "CCn1cc(CN2CCN(C(=O)N3CCOCC3)CC2)cn1", "values": [
      {"measurement": "cytotoxicity at 10 µM", "result": -52.8, "unit": "%"}
    ]},
    {"smiles": "CC(=O)C1(c2ccccc2)CCN(C(=O)c2ccn3nnnc3c2)CC1", "values": [
      {"measurement": "cytotoxicity at 10 µM", "result": -4.97, "unit": "%"}
    ]},
    {"smiles": "Cc1ccc(C(=O)NS(=O)(=O)Cc2ccc(F)cc2)cc1S(C)(=O)=O", "values": [
      {"measurement": "cytotoxicity at 10 µM", "result": -7.36, "unit": "%"}
    ]},
    {"smiles": "Cc1csc(CNC(=O)N(C)Cc2ccc3c(c2)OCO3)n1", "values": [
      {"measurement": "cytotoxicity at 10 µM", "result": -4.31, "unit": "%"}
    ]},
    {"smiles": "O=C1CC2(CCCCN2C(=O)c2ccoc2)CN1Cc1ccccc1", "note": "(centres undefined)", "values": [
      {"measurement": "cytotoxicity at 10 µM", "result": 6.35, "unit": "%"}
    ]},
    {"smiles": "Cn1cnnc1SCC(=O)NC1CC(=O)N(CCc2ccccc2)C1", "note": "(centres undefined)", "values": [
      {"measurement": "cytotoxicity at 10 µM", "result": 3.03, "unit": "%"}
    ]},
    {"smiles": "CSc1nc(N)cc(N2C[C@H]3CC[C@@H](C2)N(Cc2cscn2)C3=O)n1", "values": [
      {"measurement": "cytotoxicity at 10 µM", "result": -12, "unit": "%"}
    ]},
    {"smiles": "Cc1ccc(C(=O)Nc2nnc(C(C)C)s2)c(-n2cnnn2)c1C", "values": [
      {"measurement": "cytotoxicity at 10 µM", "result": -0.649, "unit": "%"}
    ]},
    {"smiles": "CCN1CCOCC2(CCCN(c3nncs3)C2)C1", "note": "(centres undefined)", "values": [
      {"measurement": "cytotoxicity at 10 µM", "result": 8.28, "unit": "%"}
    ]},
    {"smiles": "CC(Cc1ccccc1F)C(=O)Nc1cccc(OCC(N)=O)c1", "note": "(centres undefined)", "values": [
      {"measurement": "cytotoxicity at 10 µM", "result": -1.34, "unit": "%"}
    ]},
    {"smiles": "CC(NC(=O)NCC1(c2ccc(Cl)cc2)CC1)c1nncn1C", "note": "(centres undefined)", "values": [
      {"measurement": "cytotoxicity at 10 µM", "result": -3.25, "unit": "%"}
    ]},
    {"smiles": "O=C1NCC(C(=O)Nc2ncc(Cc3ccccc3)s2)N1", "note": "(centres undefined)", "values": [
      {"measurement": "cytotoxicity at 10 µM", "result": 5.92, "unit": "%"}
    ]},
    {"smiles": "Cc1nc([C@@H]2C[C@H]3CN(Cc4ccc5c(c4)OCO5)C[C@H]3O2)no1", "values": [
      {"measurement": "cytotoxicity at 10 µM", "result": -115, "unit": "%"}
    ]},
    {"smiles": "Cc1cccc(COC2COC3(CCN(S(C)(=O)=O)CC3)C2)n1", "note": "(centres undefined)", "values": [
      {"measurement": "cytotoxicity at 10 µM", "result": 8.98, "unit": "%"}
    ]},
    {"smiles": "CSc1nccc(N2CCC3(CCCN(Cc4ccc(F)cc4)C3)C2)n1", "note": "(centres undefined)", "values": [
      {"measurement": "cytotoxicity at 10 µM", "result": 9.5, "unit": "%"}
    ]},
    {"smiles": "c1csc(-c2noc(C3CCCNC3)n2)c1", "note": "(centres undefined)", "values": [
      {"measurement": "cytotoxicity at 10 µM", "result": -2.5, "unit": "%"}
    ]},
    {"smiles": "CCc1noc(C(C)N2CCN(c3ncnc4sccc34)CC2)n1", "note": "(centres undefined)", "values": [
      {"measurement": "cytotoxicity at 10 µM", "result": 56.3, "unit": "%"}
    ]},
    {"smiles": "C[C@@H]1CN(S(C)(=O)=O)C[C@]12CCN(Cc1cccnc1)C2=O", "values": [
      {"measurement": "cytotoxicity at 10 µM", "result": 0.169, "unit": "%"}
    ]},
    {"smiles": "Cc1ncsc1CNc1ccn(Cc2ccccc2)n1", "values": [
      {"measurement": "cytotoxicity at 10 µM", "result": 9.58, "unit": "%"}
    ]},
    {"smiles": "CNc1ncc(CN(C)Cc2cc(O)c3cccc(Cl)c3n2)cn1", "values": [
      {"measurement": "cytotoxicity at 10 µM", "result": 7.05, "unit": "%"}
    ]},
    {"smiles": "O=C(c1cccnc1-n1cncn1)N1CCN(CC(F)(F)F)CC1", "values": [
      {"measurement": "cytotoxicity at 10 µM", "result": 4.39, "unit": "%"}
    ]},
    {"smiles": "COCCn1cc(C(=O)N2CCCC(n3cncn3)C2)ccc1=O", "note": "(centres undefined)", "values": [
      {"measurement": "cytotoxicity at 10 µM", "result": -2.38, "unit": "%"}
    ]},
    {"smiles": "CCNC(=O)N(C)C(c1ccccc1)c1ccccn1", "note": "(centres undefined)", "values": [
      {"measurement": "cytotoxicity at 10 µM", "result": 1.52, "unit": "%"}
    ]},
    {"smiles": "Cn1cncc1CNC1CC2(CCN(CC3CC3)CC2)c2ccccc21", "note": "(centres undefined)", "values": [
      {"measurement": "cytotoxicity at 10 µM", "result": 0.565, "unit": "%"}
    ]},
    {"smiles": "CNc1snc(C)c1C(=O)N1CCCC(n2cccn2)C1", "note": "(centres undefined)", "values": [
      {"measurement": "cytotoxicity at 10 µM", "result": -3.81, "unit": "%"}
    ]},
    {"smiles": "Cc1ccc(CNC(=O)NC2CCC(O)CC2)c(N2CCCC2)c1", "note": "(centres undefined)", "values": [
      {"measurement": "cytotoxicity at 10 µM", "result": -16.4, "unit": "%"}
    ]},
    {"smiles": "CN(C)S(=O)(=O)N1CCCCCC1c1cc(-c2ccc(F)cc2)no1", "note": "(centres undefined)", "values": [
      {"measurement": "cytotoxicity at 10 µM", "result": 10.6, "unit": "%"}
    ]},
    {"smiles": "CC(C)c1ncc2c(n1)CN(Cc1cccc(C(N)=O)c1)CC2", "values": [
      {"measurement": "cytotoxicity at 10 µM", "result": -9.17, "unit": "%"}
    ]},
    {"smiles": "Cc1cc2cc(C(=O)N3CCN(CCO)[C@@H]4CS(=O)(=O)C[C@@H]43)ccc2o1", "values": [
      {"measurement": "cytotoxicity at 10 µM", "result": -0.357, "unit": "%"}
    ]},
    {"smiles": "Cc1ccc2nc(C)cc(NCCNS(=O)(=O)c3cn(C)nc3C)c2c1", "values": [
      {"measurement": "cytotoxicity at 10 µM", "result": 8.06, "unit": "%"}
    ]},
    {"smiles": "Cn1nc(C(=O)N2CCOCC2)cc1C(=O)Nc1ncc(Cl)cc1Cl", "values": [
      {"measurement": "cytotoxicity at 10 µM", "result": 12.5, "unit": "%"}
    ]},
    {"smiles": "O=C(c1ccccn1)N1CCC2(CC1)CN(c1cncnc1)C(=O)CO2", "values": [
      {"measurement": "cytotoxicity at 10 µM", "result": -67, "unit": "%"}
    ]},
    {"smiles": "COc1cc(C(C)NCc2c[nH]nc2C)ccc1OCCO", "note": "(centres undefined)", "values": [
      {"measurement": "cytotoxicity at 10 µM", "result": -7.47, "unit": "%"}
    ]},
    {"smiles": "CCC(=O)N1CCC(c2nc3ccc(NC(C)C)cn3n2)CC1", "values": [
      {"measurement": "cytotoxicity at 10 µM", "result": -10.2, "unit": "%"}
    ]}
  ]
}
